Results of several laboratories.
Protocols differ between the studies behind these lines.
Read-out: binding
Tumor necrosis factor receptor superfamily member 9: Tumor necrosis factor receptor superfamily member 9 (Homo sapiens, UniProt Q07011)
MET: Hepatocyte growth factor receptor (MET, Homo sapiens, UniProt P08581)

Compound	target	assay	setting	Kd [µM]
CCCN1CCc2cc(OC)cc3c2[C@H]1Cc1ccc(O)c(O)c1-3	D(2) dopamine receptor (Drd2, Rattus norvegicus, UniProt P61169)	radioligand	cell membranes	0.00221
CCCC[C@@H]1NC(=O)[C@H](Cc2ccc(O)cc2)NC(=O)[C@@H]2CCCN2C(=O)[C@H](CC(=O)O)NC(=O)[C@H](C)NC(=O)[C@H](Cc2ccccc2)NC(=O)[C@@H]2CSCCC(=O)N3CN(CN(C3)C(=O)CCSC[C@@H](C(N)=O)NC1=O)C(=O)CCSCCC(=O)N[C@@H](CC(C)(C)C)C(=O)N1CCC[C@H]1C(=O)N[C@@H](CCC(=O)O)C(=O)N[C@H](CCCCNC(=O)CCc1cn(CCOCCOCCOCCOCCOCCC(=O)N[C@H]3CSCCC(=O)N4CN5CN(C4)C(=O)CCSC[C@H](NC(=O)[C@@H](CC(=O)O)NC(=O)[C@H](Cc4cccc6ccccc46)NC(=O)[C@@H]4CCCN4C3=O)C(=O)N[C@@H](CCSC)C(=O)N[C@@H](CCCCNC(=N)N)C(=O)N[C@@H](CC(=O)O)C(=O)N[C@@H](Cc3c[nH]c4ccccc34)C(=O)N[C@@H](CO)C(=O)N[C@@H]([C@@H](C)O)C(=O)N3CCC[C@H]3C(=O)N3C[C@H](O)C[C@H]3C(=O)N[C@@H](Cc3c[nH]c4ccccc34)C(=O)N[C@H](C(N)=O)CSCCC5=O)nn1)C(=O)N1CCC[C@H]1C(=O)N[C@@H](Cc1ccc(O)cc1)C(=O)N2	Tumor necrosis factor receptor superfamily member 9	SPR		0.012
C[C@@H](c1ccccc1)n1cc(-c2cc(F)cc(F)c2)c(=O)[nH]c1=O	MET			1
OC[C@H]1OC(O)[C@H](O)[C@@H](O)[C@@H]1O (stereo partly shown)	Hexokinase-4 (GCK, Homo sapiens, UniProt P35557)	stopped-flow		5000
CCCC[C@@H]1NC(=O)[C@H](Cc2ccc(O)cc2)NC(=O)[C@@H]2CCCN2C(=O)[C@H](CC(=O)O)NC(=O)[C@H](C)NC(=O)[C@H](Cc2ccccc2)NC(=O)[C@@H]2CSCCC(=O)N3CN(CN(C3)C(=O)CCSC[C@@H](C(=O)N[C@@H](C)C(N)=O)NC1=O)C(=O)CCSC[C@H](NC(C)=O)C(=O)N[C@@H](CC(C)(C)C)C(=O)N1CCC[C@H]1C(=O)N[C@@H](CCC(=O)O)C(=O)N[C@H](CCCCNC(=O)CCc1cn(CCOCCOCCOCCOCCOCCC(=O)N[C@H]3CSCCC(=O)N4CN5CN(C4)C(=O)CCSC[C@H](NC(=O)CNC(=O)[C@H](Cc4ccccc4)NC(=O)[C@@H]4CCCN4C3=O)C(=O)N[C@@H](CCSC)C(=O)N[C@@H](CCCCNC(=N)N)C(=O)N[C@@H](CC(=O)O)C(=O)N[C@@H](Cc3c[nH]c4ccccc34)C(=O)N[C@@H](CO)C(=O)N[C@@H]([C@@H](C)O)C(=O)N3CCC[C@H]3C(=O)N3C[C@H](O)C[C@H]3C(=O)N[C@@H](Cc3c[nH]c4ccccc34)C(=O)N[C@H](C(N)=O)CSCCC5=O)nn1)C(=O)N1CCC[C@H]1C(=O)N[C@@H](Cc1ccc(O)cc1)C(=O)N2	Tumor necrosis factor receptor superfamily member 9	SPR		0.0037
CC(c1ccccc1)n1cc(-c2cc(F)cc3c(C#N)n[nH]c23)c(=O)[nH]c1=O (stereo not shown)	MET			0.0794
CCCC[C@@H]1NC(=O)[C@H](Cc2ccc(O)cc2)NC(=O)[C@@H]2CCCN2C(=O)[C@H](CC(=O)O)NC(=O)[C@H](C)NC(=O)[C@H](Cc2ccccc2)NC(=O)[C@@H]2CSCCC(=O)N3CN(CN(C3)C(=O)CCSC[C@@H](C(=O)N[C@@H](C)C(N)=O)NC1=O)C(=O)CCSC[C@H](NC(C)=O)C(=O)N[C@@H](CC(C)(C)C)C(=O)N1CCC[C@H]1C(=O)N[C@@H](CCC(=O)O)C(=O)N[C@H](CCCCNC(=O)CCc1cn(CCOCCOCCOCCOCCOCCC(=O)NCCCC[C@H]3NC(=O)[C@H](Cc4cccc5ccccc45)NC(=O)[C@@H]4CCCN4C(=O)[C@@H](NC(C)=O)CSCCC(=O)N4CN5CN(C4)C(=O)CCSC[C@H](NC3=O)C(=O)N[C@@H](CCSC)C(=O)N[C@@H](CCCCNC(=N)N)C(=O)N[C@@H](CC(=O)O)C(=O)N[C@@H](Cc3c[nH]c4ccccc34)C(=O)N[C@@H](CO)C(=O)N[C@@H]([C@@H](C)O)C(=O)N3CCC[C@H]3C(=O)N3C[C@H](O)C[C@H]3C(=O)N[C@@H](Cc3c[nH]c4ccccc34)C(=O)N[C@H](C(N)=O)CSCCC5=O)nn1)C(=O)N1CCC[C@H]1C(=O)N[C@@H](Cc1ccc(O)cc1)C(=O)N2	Tumor necrosis factor receptor superfamily member 9	SPR		0.0043
CCCCC1(CCCCCCCCCCCCC(=O)O)OCC(C)(C)N1[O] (stereo not shown)	kcsA (Streptomyces lividans, UniProt P0A334)			0.1 to 1
CC(c1ccccc1)n1cc(-c2c(F)ccc3cn[nH]c23)c(=O)[nH]c1=O (stereo not shown)	MET			0.398
CC[C@H](C)[C@H](NC(=O)[C@H](CCC(=O)O)NC(=O)[C@H](CCC(=O)O)NC(=O)[C@H](CCC(N)=O)NC(=O)[C@@H](NC(=O)[C@@H](N)CC(=O)O)[C@@H](C)CC)C(=O)N[C@@H](CC(C)C)C(=O)N[C@@H](CO)C(=O)NCC(=O)N[C@@H](CCCCN)C(=O)N[C@@H](CO)C(=O)O	Ubiquitin carboxyl-terminal hydrolase 7 (USP7, Homo sapiens, UniProt Q93009)	ITC	pH 8	424
